In PubChem BioAssay:
The source made the active and inactive calls.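 How the source made its calls, unless noted: active means visually confirmed hit in the image check and inhibition above 20%; inconclusive means visually confirmed hit but inhibition not above 20%; inactive means no visual hit in the image check.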

Key:
[1] = inhibitors of TNFa-induced NFkB p65 translocation, primary screen, imaging, HUVEC, MLSMR starter and 10KST1 sets (AID 438;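 active means inhibition above 20% together with a positive visual image hit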;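 further: compound added about 3h40 before a 20 min TNFalpha stimulation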;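 on inhibition: signal is the nuclear over cytoplasmic p65 intensity ratio per well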); details: HUVEC TNFa-induced p65 nuclear translocation; cell count: measured here: nuclei count (cytotoxicity indicator), at 2.08 µM; inhibition: at 2 µM, stronger effect = higher value, 0% TNFa-plus-vehicle, 100% no-TNFa wells
[2] = inhibitors of mutant huntingtin aggregation, primary screen, imaging, exon1htt(103Q)mCFP cells, high-content imaging (AID 483;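 active means visual image review flags a hit and inhibition of aggregation exceeds 20%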;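 further: compound exposure lasted 3 days before fixation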;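 on nuclei count: percent of the per-plate median nuclei count of sample wells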); details: exon1htt(103Q)mCFP cell line, aggregate imaging, at 2 µM; inhibition of aggregation: stronger effect = higher value; nuclei count: measured here: cell count, toxicity
[3] = inhibitors of E-selectin induction by TNFa, primary screen, imaging, HUVEC, immunofluorescence, MLSMR starter and 10KST1 sets (AID 487); details: HUVEC TNFalpha-induced E-selectin immunofluorescence imaging, at 2 µM; inhibition: stronger effect = higher value; nuclei count: measured here: cell number, toxicity;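 on inhibition: signal is fraction of cell area covered by stained E-selectin grains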;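 on nuclei count: 100% = median nuclei count of all wells on the same plate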
[4] = target: Voltage-gated potassium channel subunit beta-2 (Rattus norvegicus) (UniProt P62483); assay: KvBeta enzyme negative modulators, primary screen, biochemical, NADPH fluorescence (AID 622;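 active means fluorescence slope higher than the sample average by over 3 SD, cut at about -0.22 in these data, passing the limit was not always enough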;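 further: slope of raw intensity against log time taken from 70 to 1610 s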); details: recombinant KvBeta, 4-cyanobenzaldehyde reduction, at 10 µM, stronger effect = higher value
Chain of Voltage-gated potassium channel subunit beta-2 (Rattus norvegicus) (P62483 whole entry, looked up): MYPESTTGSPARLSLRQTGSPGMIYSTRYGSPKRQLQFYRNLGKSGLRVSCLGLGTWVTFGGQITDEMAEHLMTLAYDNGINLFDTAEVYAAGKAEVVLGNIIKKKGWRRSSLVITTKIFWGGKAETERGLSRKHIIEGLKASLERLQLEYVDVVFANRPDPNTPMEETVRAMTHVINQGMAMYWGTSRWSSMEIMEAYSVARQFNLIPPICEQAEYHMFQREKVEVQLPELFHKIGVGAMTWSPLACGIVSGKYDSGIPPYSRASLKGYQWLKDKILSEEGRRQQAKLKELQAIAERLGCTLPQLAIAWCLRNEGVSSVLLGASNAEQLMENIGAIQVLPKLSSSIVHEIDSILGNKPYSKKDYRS

[5] = target: Voltage-gated potassium channel subunit beta-2 (Rattus norvegicus) (UniProt P62483); assay: KvBeta positive modulators, primary screen, biochemical, NADPH fluorescence (AID 623;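 active means NADPH fluorescence slope more negative than the mean of all samples by about 3 SD, 99.7% confidence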;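 further: fluorescence intensity change per second fitted from 20 to 320 s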); details: Recombinant KvBeta, NADPH fluorescence decrease slope, 10 min; at 10 µM; stronger effect = lower value
[6] = target: Muscarinic acetylcholine receptor M4 (Homo sapiens) (UniProt P08173); assay: compounds altering M4/GIRK thallium flux, either direction, primary screen, M4 allosteric agonist project, cell-based, HEK293 M4/GIRK, BTC-AM (AID 625;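 active means fluorescence slope after compound addition differing from the mean of all tested samples at 99.7% confidence, mostly higher but some lower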;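 further: thallium influx through GIRK channels coupled to M4 in HEK293 cells with BTC-AM dye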); details: at 10 µM, actives lie on both sides
Chain of Muscarinic acetylcholine receptor M4 (Homo sapiens) (P08173 whole entry, looked up): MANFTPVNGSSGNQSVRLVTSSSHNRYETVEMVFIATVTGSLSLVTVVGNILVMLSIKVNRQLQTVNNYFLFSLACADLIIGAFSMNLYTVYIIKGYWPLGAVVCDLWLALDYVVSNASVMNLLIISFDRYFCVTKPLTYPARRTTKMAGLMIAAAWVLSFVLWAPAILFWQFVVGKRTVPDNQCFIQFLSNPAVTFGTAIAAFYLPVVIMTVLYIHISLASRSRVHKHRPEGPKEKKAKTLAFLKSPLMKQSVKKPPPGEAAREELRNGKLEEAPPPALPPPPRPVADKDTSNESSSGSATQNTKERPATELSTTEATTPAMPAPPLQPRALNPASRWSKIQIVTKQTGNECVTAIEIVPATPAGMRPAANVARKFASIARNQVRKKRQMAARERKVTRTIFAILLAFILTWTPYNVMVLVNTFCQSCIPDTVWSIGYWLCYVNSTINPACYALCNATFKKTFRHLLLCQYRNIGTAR
Method in brief: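 assay system = HEK293 cells with M4 receptor and GIRK channels | medium = pH 7.3 thallium assay buffer | doses = 10 µM final, single point | timing = cells overnight at 37 °C, BTC-AM loading 1 h, reads 2 min total | signal = BTC-AM fluorescence, 1 Hz kinetic reads | read-out = post-addition slope, 15–24 s, of baseline-normalized fluorescence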

[7] = inhibitors of Sendai virus-induced IRF3 signaling, primary screen, TLR/RLR signaling modifier project, cell-based, Sendai virus stimulus, luciferase, 10K MLSCN set (AID 602276;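 active means inhibition at or above 50% at 10 µM; inactive means inhibition below 50%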;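 further: firefly luciferase from ISG56 promoter only with Renilla not read in this screen; 0% = Sendai virus plus DMSO and 100% = medium plus DMSO without virus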); details: HEK293 RL24 IRF3 luciferase reporter, at 10 µM, stronger effect = higher value
[8] = inhibitors of poly I:C-induced TLR3 signaling, primary screen, cell-based, poly I:C stimulus, luciferase, 10K MLSCN set (AID 602277;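 active means inhibition of the reporter signal at or above 50%; inactive means inhibition below 50%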); details: HEK293-TLR3 RL24 IRF3 luciferase reporter, at 10 µM, stronger effect = higher value

SMILES	cell count [1]	inhibition [1]	inhibition of aggregation [2]	nuclei count [2]	inhibition [3]	nuclei count [3]	fluorescence slope [4]	NADPH fluorescence slope [5]	fluorescence slope [6]	inhibition [7]	inhibition [8]
CCOC(=O)N1CCN(S(=O)(=O)c2ccc(Br)s2)CC1	350	-8.6% (inactive)	-13.3% (inactive)	84.3%	-27.3% (inactive)	98.6%	-0.553 (inactive)	-1.3e-06 (inactive)	0.00427 (inactive)	21.3% (inactive)	11.6% (inactive)
CCOC(=O)Nc1sc(=S)n(C)c1C	719	-12.5% (inactive)	-2.4% (inactive)	95.3%	15.9% (inactive)	95.4%	-0.545 (inactive)	2.1e-05 (inactive)	0.00684 (inactive)	12.9% (inactive)	28.8% (inactive)
Cc1nc(C)c(C(=O)Nc2ccc(C)c(F)c2)o1	600	-4.5% (inactive)	19.4% (inactive)	97.5%	-2.7% (inactive)	120%	-0.335 (inactive)	-5.2e-05 (inactive)	0.00567 (inactive)	4.25% (inactive)	-10.3% (inactive)
COc1ccc(N2C(=O)CC(N3CCN(S(=O)(=O)c4c(F)cccc4F)CC3)C2=O)cc1OC (centres undefined)	418	-6.6% (inactive)	1% (inactive)	99.7%	-20.1% (inactive)	112%	-0.572 (inactive)	-1.2e-05 (inactive)	0.00422 (inactive)	9.5% (inactive)	12.6% (inactive)
CC(C)Oc1cccc(-c2cc(C(=O)N3CCN(S(C)(=O)=O)CC3)c3ccccc3n2)c1	638	11.6% (inactive)	11.2% (inactive)	108%	-49% (inactive)	95%	-0.454 (inactive)	2e-05 (inactive)	0.00711 (inactive)	-23% (inactive)	-35.2% (inactive)
COC(=O)c1cccc(NC(=O)NC2CCCN2S(=O)(=O)c2ccc(Cl)cc2)c1 (centres undefined)	612	-16.1% (inactive)	2.9% (inactive)	101%	-144% (inactive)	141%	-0.392 (inactive)	-6.9e-05 (inactive)	0.00559 (inactive)	14% (inactive)	20.5% (inactive)
Cc1nc2cccc(C(=O)NC3CCCCC3)c2o1	369	6.8% (inactive)	-19.6% (inactive)	53.7%	-67.3% (inactive)	102%	-0.416 (inactive)	-1.2e-05 (inactive)	0.00546 (inactive)	10.4% (inactive)	13.1% (inactive)
Cc1cccc(C(=O)N2CCN(C(=O)c3cccc(C)c3)C(C)C2)c1 (centres undefined)	394	-3.8% (inactive)	3.6% (inactive)	113%	-31.8% (inactive)	114%	-0.311 (inactive)	1.4e-05 (inactive)	0.00692 (inactive)	-15.5% (inactive)	-12% (inactive)
CCOC(=O)N1CCC(Nc2c(-c3ccc(C)cc3)c(=O)c2=O)CC1	801	-12.2% (inactive)	26.1% (inactive)	89.2%	-33.6% (inactive)	106%	-0.471 (inactive)	-3.2e-05 (inactive)	0.007 (inactive)	2.25% (inactive)	16.5% (inactive)
Cc1ccc(C(C)C)c(OCCCN2CC(C)OC(C)C2)c1 (centres undefined)	344	-3.9% (inactive)	-17.9% (inactive)	106%	-2.6% (inactive)	100%	-0.243 (inactive)	-5.1e-06 (inactive)	0.00607 (inactive)	8.84% (inactive)	26.1% (inactive)
Cc1cc(C(=O)Nc2cc(C)n(Cc3ccc(Cl)cc3)n2)no1	240	9.5% (inactive)	-10.6% (inactive)	98.8%	-39.5% (inactive)	88.4%	-0.483 (inactive)	-1.4e-05 (inactive)	0.0053 (inactive)	-11.3% (inactive)	-27.1% (inactive)
CCCCNC(=O)Nc1ccnn1C1CCCCC1	909	-7.5% (inactive)	-8.6% (inactive)	100%	-34.1% (inactive)	105%	-0.56 (inactive)	-1.6e-05 (inactive)	0.0186 (active)	17% (inactive)	18.1% (inactive)
Nc1nnc(Cc2ccc(Cl)cc2)s1	331	7.5% (inactive)	-4.2% (inactive)	92.7%	-130% (inactive)	115%	-0.483 (inactive)	-7.5e-05 (inactive)	0.00532 (inactive)	11.6% (inactive)	13% (inactive)
COc1ccc(OCC(=O)N2CCN(C(=O)c3cccs3)CC2)cc1	365	-7% (inactive)	-31.2% (inactive)	89%	-51.4% (inactive)	124%	-0.57 (inactive)	-5.4e-05 (inactive)	0.00633 (inactive)	21.2% (inactive)	17.7% (inactive)
CCC1Oc2ccccc2N(CC(=O)Nc2ccc(OC)cc2OC)C1=O (centres undefined)	726	44.3% (active)	-17.4% (inactive)	117%	-57% (inactive)	127%	-0.533 (inactive)	-0.000132 (inactive)	0.00464 (inactive)	-2.59% (inactive)	4.28% (inactive)
CCOc1ccc2cc(C#N)c(SCC(=O)N3CCOCC3)nc2c1	386	1% (inactive)	11.7% (inactive)	97.9%	-46.6% (inactive)	90.7%	-0.487 (inactive)	-2.5e-05 (inactive)	0.00448 (inactive)	-22.4% (inactive)	-67% (inactive)
CCSc1nnc(NC(=O)CSc2ncccn2)s1	278	0.5% (inactive)	-3% (inactive)	105%	-42.2% (inactive)	111%	-0.529 (inactive)	-4.9e-05 (inactive)	0.00524 (inactive)	-9.35% (inactive)	4% (inactive)
COCCn1c(N)c(C(=O)Nc2sc3c(c2C(=O)OC)CCCC3)c2nc3ccccc3nc21	670	14.9% (inactive)	21.8% (inactive)	84.1%	5.1% (inactive)	100%	-0.57 (inactive)	4.8e-06 (inactive)	0.00595 (inactive)	19.4% (inactive)	9.11% (inactive)
C=CCC(Nc1ccco1)c1ccccc1 (centres undefined)	393	2.5% (inactive)	3.4% (inactive)	112%	-17.9% (inactive)	114%	-0.498 (inactive)	-2.9e-05 (inactive)	0.00454 (inactive)	19% (inactive)	19.6% (inactive)
CCCCNC(=O)c1c(C)cc(=O)oc1C	541	-21.8% (inactive)	-12.9% (inactive)	141%	-29% (inactive)	106%	-0.531 (inactive)	-2.1e-05 (inactive)	0.0056 (inactive)	18.4% (inactive)	14% (inactive)
CCN(CC)c1ccc2c(c1)C(=O)N(C)C2=O	580	-1.9% (inactive)	-5.6% (inactive)	92.2%	-49% (inactive)	104%	-0.417 (inactive)	-6.9e-05 (inactive)	0.00562 (inactive)	-6.87% (inactive)	-37.5% (inactive)
O=C(CCn1c(=O)sc2ccccc21)NC1=NCCS1	620	-25.8% (inactive)	8.6% (inactive)	102%	-118% (inactive)	121%	-0.464 (inactive)	8e-05 (inactive)	0.00544 (inactive)	-9.67% (inactive)	-5.87% (inactive)
CN(CCCC(=O)Nc1ccncc1)S(=O)(=O)c1ccc(Cl)cc1	573	-5.7% (inactive)	-13.4% (inactive)	106%	-18.9% (inactive)	127%	-0.584 (inactive)	2.2e-07 (inactive)	0.00791 (inactive)	-14.2% (inactive)	-29.3% (inactive)
Cc1ccc(Cn2nnc3c(=O)[nH]c(C4CCN(C(=O)c5cccs5)CC4)nc32)cc1	430	5.1% (inactive)	-16.4% (inactive)	106%	-71.2% (inactive)	109%	-0.546 (inactive)	1.3e-05 (inactive)	0.00572 (inactive)	5.84% (inactive)	10.8% (inactive)
N#Cc1nc(-c2cccs2)oc1NCc1ccc(Cl)cc1	341	-8.1% (inactive)	19.1% (inactive)	98.9%	47.2% (inactive)	106%	-0.526 (inactive)	-2e-05 (inactive)	0.00571 (inactive)	18.3% (inactive)	10.5% (inactive)
Cc1ccccc1NC(=O)C1Cc2ccccc2C(=O)O1 (centres undefined)	193	-5.8% (inactive)	-4.8% (inactive)	76.3%	20.2% (inactive)	79.8%	-0.529 (inactive)	-3.3e-05 (inactive)	0.00563 (inactive)	-9.01% (inactive)	-31.6% (inactive)
CCOC(=O)c1sc2ncn(/N=C/N(C)C)c(=O)c2c1C	415	-2.7% (inactive)	40.3% (active)	72.6%	20.9% (inactive)	85.9%	-0.385 (inactive)	6.4e-06 (inactive)	0.00524 (inactive)	5.64% (inactive)	6.76% (inactive)
COc1cc(C2Nc3cccc4cccc(c34)N2)cc(OC)c1O	372	-0.6% (inactive)	29.3% (inactive)	91.5%	-27.6% (inactive)	108%	-0.464 (inactive)	1.6e-05 (inactive)	0.00443 (inactive)	3.04% (inactive)	5% (inactive)
CC(C)(C)Nc1nc(OCC(F)(F)F)nc(OCC(F)(F)F)n1	448	11.9% (inactive)	-14.2% (inactive)	103%	-0.8% (inactive)	114%	-0.424 (inactive)	-0.000395 (inactive)	0.00457 (inactive)	7.39% (inactive)	8.5% (inactive)
